Tests used:
[1] = Selectivity index, ratio of CC50 for human HeLaP4 cells to EC50 for HIV1 NL4-3; type: toxicity, cell-based; conditions: read-out: Ratio CC50/EC50
In short: (§1)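 Viability by WST-1 absorbance at 570 nm relative to drug-free control. Divided by EC50 from the 48 h β-galactosidase infection assay with NL4-3 in the same cell type.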

[2] = test system: Human immunodeficiency virus 1; assay: Antiviral activity against wild type HIV1 NL4-3 in human HeLaP4 cells assessed as beta-galactosidase activity after 48 hrs; type: functional, organism-based; conditions: Human immunodeficiency virus 1, NL4-3, HeLaP4, 48 h
In short: (§2)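 Cells plated at 5000/well, incubated 48 h, then medium replaced with compound (0.00128 to 4 µM). Infection 4 h later with cell-free NL4-3 virus equivalent to 100 ng p24. At 48 h postinfection cells lysed in PBS with 0.1% NP-40 and 5 mM MgCl2. β-Galactosidase read with chlorophenol red β-D-galactopyranoside. EC50 taken from dose-response curves.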

[3] = test system: Human immunodeficiency virus 1; assay: Antiviral activity against wild type HIV1 NL4-3 in human TZM-b1 cells assessed as beta-galactosidase activity after 48 hrs; type: functional, organism-based; conditions: Human immunodeficiency virus 1, NL4-3, TZM-b1, 48 h; in short: as §2
[4] = Selectivity index, ratio of CC50 for human TZM-b1 cells to EC50 for HIV1 NL4-3; type: toxicity, cell-based; conditions: read-out: Ratio CC50/EC50; in short: as §1
[5] = test system: Human immunodeficiency virus 1; assay: Antiviral activity against HIV1 NL4-3 with K103N/L100I double mutant in human TZM-b1 cells assessed as beta-galactosidase activity after 48 hrs by single round replication assay; type: functional, organism-based; conditions: Human immunodeficiency virus 1, NL4-3, TZM-b1, 48 h
In short: (§3)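 TZM-bl cells (DMEM, 5% heat-inactivated FBS) plated at 5000 cells/well and grown 48 h. Medium replaced with compound at 0.00128–4 µM. After 4 h, cells infected with NL4-3-derived RT-mutant virus equal to 100 ng p24. Virus stocks came from HEK293 cells transfected with sequence-verified mutant clones. At 48 h, cells lysed in PBS/0.1% NP-40/5 mM MgCl2 and β-galactosidase read with CPRG. EC50 taken from dose-response curves.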

[6] = test system: Human immunodeficiency virus 1; assay: Antiviral activity against HIV1 NL4-3 with V108I mutant in human TZM-b1 cells assessed as beta-galactosidase activity after 48 hrs by single round replication assay; type: functional, organism-based; conditions: Human immunodeficiency virus 1, NL4-3, TZM-b1, 48 h; in short: as §3
[7] = test system: Human immunodeficiency virus 1; assay: Antiviral activity against HIV1 NL4-3 with L100I mutant in human TZM-b1 cells assessed as beta-galactosidase activity after 48 hrs by single round replication assay; type: functional, organism-based; conditions: Human immunodeficiency virus 1, NL4-3, TZM-b1, 48 h; in short: as §3
[8] = test system: Human immunodeficiency virus 1; assay: Antiviral activity against HIV1 NL4-3 with K103N mutant in human TZM-b1 cells assessed as beta-galactosidase activity after 48 hrs by single round replication assay; type: functional, organism-based; conditions: Human immunodeficiency virus 1, NL4-3, TZM-b1, 48 h; in short: as §3
[9] = test system: Human immunodeficiency virus 1; assay: Antiviral activity against HIV1 NL4-3 with Y181C mutant in human TZM-b1 cells assessed as beta-galactosidase activity after 48 hrs by single round replication assay; type: functional, organism-based; conditions: Human immunodeficiency virus 1, NL4-3, TZM-b1, 48 h; in short: as §3
[10] = test system: Human immunodeficiency virus 1; assay: Antiviral activity against HIV1 NL4-3 with L100I/V108I double mutant in human TZM-b1 cells assessed as beta-galactosidase activity after 48 hrs by single round replication assay; type: functional, organism-based; conditions: Human immunodeficiency virus 1, NL4-3, TZM-b1, 48 h; in short: as §3
[11] = test system: Human immunodeficiency virus 1; assay: Antiviral activity against HIV1 NL4-3 in human TZM-b1 cells assessed as beta-galactosidase activity after 48 hrs by single round replication assay; conditions: Human immunodeficiency virus 1, NL4-3, TZM-b1, 48 h
[12] = test system: Human immunodeficiency virus 1; assay: Antiviral activity against HIV1 NL4-3 with K103N/V108I double mutant in human TZM-b1 cells assessed as beta-galactosidase activity after 48 hrs by single round replication assay; conditions: Human immunodeficiency virus 1, NL4-3, TZM-b1, 48 h
[13] = test system: Human immunodeficiency virus 1; assay: Antiviral activity against HIV1 NL4-3 with K103N/Y181C double mutant in human TZM-b1 cells assessed as beta-galactosidase activity after 48 hrs by single round replication assay; conditions: Human immunodeficiency virus 1, NL4-3, TZM-b1, 48 h
[14] = target: Human immunodeficiency virus type 1 reverse transcriptase (Human immunodeficiency virus 1) (UniProt Q72547); assay: Inhibition of recombinant HIV1 reverse transcriptase assessed as residual activity at 10 uM by […] incorporation assay relative to control
In short: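 Recombinant HIV-1 RT, compound at 10 µM final (from DMSO). Incubated 10 min at 37 °C, then collected on DEAE filters and washed. Counted by phosphorimager; activity expressed relative to uninhibited RT.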

[15] = test system: Human immunodeficiency virus 1; assay: Antiviral activity against HIV1 NL4-3 with double K103N/L100I mutant in human MT4 cells assessed as inhibition of virus-induced cytopathicity after 5 days by multiple round replication assay; type: functional, organism-based; conditions: Human immunodeficiency virus 1, NL4-3, MT4, 120 h
In short: (§4)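 MT-4 human T-cells, cultured in RPMI 1640 with 10% heat-inactivated FBS at 37 °C, 5% CO2, infected with HIV-1 NL4-3-derived mutant strains, then exposed to a range of compound concentrations. After 5 days, viability of infected and mock-infected cells read by WST-1 tetrazolium cleavage.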

[16] = test system: Human immunodeficiency virus 1; assay: Antiviral activity against HIV1 NL4-3 with L100I mutant in human MT4 cells assessed as inhibition of virus-induced cytopathicity after 5 days by multiple round replication assay; type: functional, organism-based; conditions: Human immunodeficiency virus 1, NL4-3, MT4, 120 h; in short: as §4
[17] = test system: Human immunodeficiency virus 1; assay: Antiviral activity against HIV1 NL4-3 with K103N mutant in human MT4 cells assessed as inhibition of virus-induced cytopathicity after 5 days by multiple round replication assay; type: functional, organism-based; conditions: Human immunodeficiency virus 1, NL4-3, MT4, 120 h; in short: as §4
[18] = test system: Human immunodeficiency virus 1; assay: Antiviral activity against HIV1 NL4-3 with Y181C mutant in human MT4 cells assessed as inhibition of virus-induced cytopathicity after 5 days by multiple round replication assay; type: functional, organism-based; conditions: Human immunodeficiency virus 1, NL4-3, MT4, 120 h; in short: as §4
[19] = test system: Human immunodeficiency virus 1; assay: Antiviral activity against wild type HIV1 NL4-3 in human MT4 cells assessed as inhibition of virus-induced cytopathicity after 5 days by multiple round replication assay; type: functional, organism-based; conditions: Human immunodeficiency virus 1, NL4-3, MT4, 120 h
In short: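 MT-4 T cells in RPMI 1640 with 10% FBS were infected with NL4-3 (wild type or RT mutants) and exposed to a range of compound concentrations. After 5 days, viability of infected and mock-infected cells was read by WST-1 cleavage, giving EC50 against viral cytopathicity and CC50 together.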

Q: What does the source list for `CCOC(=O)c1c(OC2CCCC(C)C2C)c(CC)c(C)[nH]c1=O` (configuration not stated)?
A: selectivity ratio [1]: 2620; EC50 [2]: 0.013 µM

Q: For `CCOC(=O)c1c(OC2CCC(CC)CC2)c(CC)c(C)[nH]c1=O` (configuration not stated), which selectivity ratio [1] is on record?
A: The selectivity ratio was less than 14.

Q: And the EC50 [2]?
A: Its EC50 is greater than 4 µM.

Q: Which EC50 [3] does the source give for `CCc1c(C)[nH]c(=O)c(C(C)(C)O)c1O[C@@H]1C[C@H](C)C[C@H](C)C1` here?
A: Its EC50 is less than 0.001 µM.

Q: What about the selectivity ratio [4] of the same compound?
A: Its selectivity ratio is greater than 100000.

Q: Which EC50 [5] does the source give for `CCc1c(C)[nH]c(=O)c(N(C)C)c1O[C@@H]1C[C@H](C)C[C@H](C)C1` here?
A: Its EC50 is 2.9 µM.

Q: And the EC50 [6]?
A: The EC50 was 0.006 µM.

Q: And the EC50 [7]?
A: The EC50 was 0.028 µM.

Q: What about the EC50 [8] of the same compound?
A: Its EC50 is 0.014 µM.

Q: And the EC50 [9]?
A: The EC50 was 0.177 µM.

Q: And the EC50 [3]?
A: Its EC50 is less than 0.001 µM.

Q: What about the selectivity ratio [4] of the same compound?
A: The selectivity ratio was greater than 66000.

Q: What about the EC50 [10] of the same compound?
A: The EC50 was 1.6 µM.

Q: What about the EC50 [11] of the same compound?
A: The EC50 was greater than 10 µM.

Q: And the EC50 [12]?
A: The EC50 was greater than 10 µM.

Q: And the EC50 [13]?
A: The EC50 was 0.245 µM.

Q: What does the source list for `CCOC(=O)c1c(OC2C(C)CCCC2C)c(CC)c(C)[nH]c1=O` (configuration not stated)?
A: selectivity ratio [1]: 78; EC50 [2]: 0.955 µM

Q: With `CCOC(=O)c1c(OC2CC(C)(C)CC(C)(C)C2)c(CC)c(C)[nH]c1=O` as the compound, how does the selectivity ratio [1] read?
A: The selectivity ratio was 112.

Q: What about the EC50 [2] of the same compound?
A: The EC50 was 0.258 µM.

Q: For `CCOC(=O)c1c(OC2CCCC2)c(CC)c(C)[nH]c1=O`, which Activity [14] is on record?
A: Its Activity is 58.6%.

Q: And the EC50 [3]?
A: The EC50 was 0.74 µM.

Q: And the selectivity ratio [4]?
A: Its selectivity ratio is greater than 135.

Q: What does the source list for `CCOC(=O)c1c(OC2CCCCC2)c(CC)c(C)[nH]c1=O`?
A: Activity [14]: 44.7%; EC50 [3]: 0.23 µM; selectivity ratio [4]: > 435

Q: Which results are given for `CCc1c(OC2CC(C)CC(C)C2)cc(=O)[nH]c1C` (configuration not stated)?
A: EC50 [3]: 0.275 µM; selectivity ratio [4]: 200

Q: For `CCOC(=O)c1c(OC2CCCCCCC2)c(CC)c(C)[nH]c1=O`, which Activity [14] is on record?
A: Its Activity is 24%.

Q: And the EC50 [3]?
A: The EC50 was 0.7 µM.

Q: And the selectivity ratio [4]?
A: Its selectivity ratio is 83.

Q: Which selectivity ratio [1] does the source give for `CCc1c(C)[nH]c(=O)c(N)c1O[C@@H]1C[C@H](C)C[C@H](C)C1` here?
A: Its selectivity ratio is 83.

Q: And the EC50 [2]?
A: The EC50 was 1.2 µM.

Q: With `CCc1c(C)[nH]c(=O)c(CC)c1O[C@@H]1C[C@H](C)C[C@H](C)C1` as the compound, how does the EC50 [5] read?
A: The EC50 was 0.081 µM.

Q: And the EC50 [7]?
A: The EC50 was 0.006 µM.

Q: What about the EC50 [8] of the same compound?
A: Its EC50 is 0.005 µM.

Q: And the EC50 [9]?
A: Its EC50 is 0.015 µM.

Q: What about the EC50 [15] of the same compound?
A: Its EC50 is 0.145 µM.

Q: What about the EC50 [3] of the same compound?
A: Its EC50 is less than 0.001 µM.

Q: And the selectivity ratio [4]?
A: Its selectivity ratio is greater than 67000.

Q: What about the EC50 [16] of the same compound?
A: The EC50 was 0.027 µM.

Q: What about the EC50 [17] of the same compound?
A: Its EC50 is 0.026 µM.

Q: What about the EC50 [18] of the same compound?
A: Its EC50 is 0.049 µM.

Q: And the EC50 [19]?
A: Its EC50 is 0.002 µM.

Q: And the EC50 [10]?
A: The EC50 was 0.115 µM.

Q: What about the EC50 [11] of the same compound?
A: The EC50 was 5.4 µM.

Q: What about the EC50 [12] of the same compound?
A: The EC50 was 0.107 µM.

Q: What about the EC50 [13] of the same compound?
A: The EC50 was 0.359 µM.

Q: Which selectivity ratio [1] does the source give for `CCOC(=O)c1c(OC2CCCCC2Cl)c(CC)c(C)[nH]c1=O` (configuration not stated) here?
A: Its selectivity ratio is less than 33.

Q: And the EC50 [2]?
A: The EC50 was greater than 3 µM.

Q: Which EC50 [2] does the source give for `CCOC(=O)c1c(O[C@H]2C[C@H](C)C[C@H](C)C2)c(CC)c(C)[nH]c1=O` here?
A: The EC50 was 0.236 µM.

Q: With `CCc1c(C)[nH]c(=O)c(C(C)C)c1O[C@@H]1C[C@H](C)C[C@H](C)C1` as the compound, how does the EC50 [5] read?
A: The EC50 was 0.044 µM.

Q: What about the EC50 [7] of the same compound?
A: Its EC50 is 0.002 µM.

Q: And the EC50 [8]?
A: The EC50 was 0.002 µM.

Q: What about the EC50 [9] of the same compound?
A: The EC50 was 0.006 µM.

Q: What about the EC50 [15] of the same compound?
A: Its EC50 is 0.084 µM.

Q: And the EC50 [3]?
A: The EC50 was less than 0.001 µM.

Q: What about the selectivity ratio [4] of the same compound?
A: Its selectivity ratio is greater than 82000.

Q: And the EC50 [16]?
A: The EC50 was 0.006 µM.

Q: What about the EC50 [17] of the same compound?
A: Its EC50 is 0.007 µM.

Q: And the EC50 [18]?
A: Its EC50 is 0.019 µM.

Q: What about the EC50 [19] of the same compound?
A: The EC50 was 0.002 µM.

Q: And the EC50 [10]?
A: The EC50 was 0.01 µM.

Q: What about the EC50 [11] of the same compound?
A: The EC50 was 1.1 µM.

Q: What about the EC50 [12] of the same compound?
A: Its EC50 is 0.105 µM.

Q: And the EC50 [13]?
A: The EC50 was 0.642 µM.

From ChEMBL document CHEMBL1136985, “New pyridinone derivatives as potent HIV-1 nonnucleoside reverse transcriptase inhibitors” (J Med Chem, 2009)
